Results on three compounds are retold here after ChEMBL document CHEMBL2390856, “Carbon-11 N-methyl alkylation of L-368,899 and in vivo PET imaging investigations for neural oxytocin receptors” (Bioorg Med Chem Lett, 2013).

Data set [1] in a line: Oral bioavailability in rat. It is filed as ADME, organism-based. The conditions noted are these: in vivo.
Data set [2] in a line: Oral bioavailability in dog. It is filed as ADME, organism-based, Canis lupus familiaris. To be noted: in vivo.
The target of data set [3] is Vasopressin V2 receptor (Rattus norvegicus, UniProt Q00788). The data set can be described thus: Inhibition of rat kidney V2 receptor.
In data set [4] the target is Vasopressin V1a receptor (Rattus norvegicus, UniProt P30560). Briefly: Inhibition of rat liver V1a receptor.
In data set [5] the target is T1, Oxytocin receptor (Rattus norvegicus, UniProt P70536).
T1 sequence (P70536 whole entry): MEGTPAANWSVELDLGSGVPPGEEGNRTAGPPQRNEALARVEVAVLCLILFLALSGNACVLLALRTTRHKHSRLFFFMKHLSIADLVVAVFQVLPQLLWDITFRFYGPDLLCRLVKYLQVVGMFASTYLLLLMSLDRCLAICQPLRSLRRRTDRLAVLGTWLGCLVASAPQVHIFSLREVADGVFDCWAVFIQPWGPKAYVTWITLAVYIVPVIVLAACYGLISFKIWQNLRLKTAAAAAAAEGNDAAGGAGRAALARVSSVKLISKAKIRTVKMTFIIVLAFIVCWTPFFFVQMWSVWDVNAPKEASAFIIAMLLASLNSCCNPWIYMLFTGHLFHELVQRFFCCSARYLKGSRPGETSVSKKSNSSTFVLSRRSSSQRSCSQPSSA
The data set can be described thus: Inhibition of rat uterus OT receptor.

Data set [6] addresses Vasopressin V1a receptor (Homo sapiens, UniProt P37288). The data set can be described thus: Binding affinity to human liver V1A receptor.
The target of data set [7] is T2, Vasopressin V1b receptor (Homo sapiens, UniProt P47901).
T2 sequence (P47901 whole entry): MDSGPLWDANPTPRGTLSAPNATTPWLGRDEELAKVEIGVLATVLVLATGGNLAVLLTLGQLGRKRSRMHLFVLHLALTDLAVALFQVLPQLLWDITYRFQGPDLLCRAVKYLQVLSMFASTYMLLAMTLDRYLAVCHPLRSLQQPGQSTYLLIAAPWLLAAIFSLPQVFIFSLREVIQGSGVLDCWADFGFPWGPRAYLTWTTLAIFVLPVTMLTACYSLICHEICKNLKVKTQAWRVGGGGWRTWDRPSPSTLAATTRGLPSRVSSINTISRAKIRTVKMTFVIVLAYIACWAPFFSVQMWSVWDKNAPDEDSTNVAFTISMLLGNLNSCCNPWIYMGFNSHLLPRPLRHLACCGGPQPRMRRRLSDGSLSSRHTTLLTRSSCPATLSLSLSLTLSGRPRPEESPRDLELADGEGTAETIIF
Briefly: Binding affinity to V1B receptor (unknown origin). In short, it runs like this:
(§1)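 Ki values in nM from human receptor binding assays run by the NIMH Psychoactive Drug Screening Program.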

Data set [8] addresses Vasopressin V2 receptor (Homo sapiens, UniProt P30518). The data set can be described thus: Binding affinity to human V2 receptor. In short, it runs like this:
as §1

The target in data set [9] is T3, Oxytocin receptor (Homo sapiens, UniProt P30559).
T3 sequence (P30559 whole entry): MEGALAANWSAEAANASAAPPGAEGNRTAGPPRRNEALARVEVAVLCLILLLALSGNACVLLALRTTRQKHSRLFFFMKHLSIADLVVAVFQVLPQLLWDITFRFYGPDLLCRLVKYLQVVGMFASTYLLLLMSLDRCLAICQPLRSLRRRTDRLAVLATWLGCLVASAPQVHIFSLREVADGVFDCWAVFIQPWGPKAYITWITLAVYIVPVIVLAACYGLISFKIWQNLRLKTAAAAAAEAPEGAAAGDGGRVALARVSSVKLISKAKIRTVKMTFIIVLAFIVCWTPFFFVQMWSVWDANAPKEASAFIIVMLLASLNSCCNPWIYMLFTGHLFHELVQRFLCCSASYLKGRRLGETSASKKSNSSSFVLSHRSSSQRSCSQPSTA
Briefly: Binding affinity to human OT receptor. An outline of the steps:
as §1

Data set [10] concerns Muscle tissue. Briefly: Drug uptake in Sprague-Dawley rat muscle at 500 uCi by PET imaging analysis in presence of ornithine vasotocin. It is filed as ADME, tissue-based. To be noted: in vivo. In short, it runs like this: (§2)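 Estradiol benzoate-primed Sprague-Dawley rats (10–12 μg sc in sesame oil, daily for 3 days). The peptide OT antagonist ornithine vasotocin (5 mg/kg) was injected 10 min before the radiotracer to block peripheral receptors. 500 μCi of tracer was injected 30 s into a 45 min emission scan.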

Data set [11] has as its system Brain. The data set can be described thus: Drug uptake in cynomolgus monkey brain at 8.3 mCi, iv after 2 hrs by PET imaging analysis. The format is ADME, organism-based, Macaca fascicularis. The conditions noted are these: in vivo. An outline of the steps:
(§3)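 One male cynomolgus monkey (8.91 kg) given an 8.3 mCi iv bolus of radiotracer. PET scan for 2 h from injection, with images summed. Time-activity curves were derived for choroid plexus, muscle and whole brain.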

Data set [12] is described as follows: Drug uptake in cynomolgus monkey muscle at 8.3 mCi, iv after 2 hrs by PET imaging analysis. It is filed as ADME, organism-based, Macaca fascicularis, Muscle tissue. To be noted: in vivo. In short, it runs like this:
as §3

A short description of data set [13]: Drug uptake in cynomolgus monkey choroid plexus at 8.3 mCi, iv after 2 hrs by PET imaging analysis. The format is ADME, organism-based, Macaca fascicularis. The conditions noted are these: in vivo. An outline of the steps:
as §3

The nature of data set [14]: Drug uptake in Sprague-Dawley rat amygdala at 500 uCi after 10 mins by PET imaging analysis. It is filed as ADME, tissue-based. The conditions noted are these: in vivo.
Data set [15] has as its system Hypothalamus. Briefly: Drug uptake in Sprague-Dawley rat hypothalamus at 500 uCi after 10 mins by PET imaging analysis. The format is ADME, tissue-based. To be noted: in vivo.
The test system of data set [16] is Brain. The data set can be described thus: Drug uptake in Sprague-Dawley rat brain at 500 uCi after 10 mins by PET imaging analysis. It is filed as ADME, tissue-based. To be noted: in vivo.
Data set [17] can be described thus: Drug uptake in Sprague-Dawley rat dorsal caudate nucleus at 500 uCi after 10 mins by PET imaging analysis. It is filed as ADME, tissue-based. The conditions noted are these: in vivo.
Data set [18] can be described thus: Drug uptake in Sprague-Dawley rat pituitary gland at 500 uCi by PET imaging analysis in presence of ornithine vasotocin. The format is ADME. To be noted: in vivo. In short, it runs like this:
as §2

Data set [19] in a line: Drug uptake in Sprague-Dawley rat pituitary gland at 500 uCi by PET imaging analysis. It is filed as ADME, tissue-based. The conditions noted are these: in vivo.
Data set [20] in a line: Lipophilicity, log P of the compound at pH 7.4. The format is physicochemical. To be noted: buffer.
Data set [21] has as its system Brain. The data set can be described thus: Drug uptake in Sprague-Dawley rat brain at 500 uCi by PET imaging analysis. The conditions noted are these: in vivo. It is filed as ADME, tissue-based.

Chain of Vasopressin V2 receptor (Rattus norvegicus, UniProt Q00788) (Q00788 whole entry): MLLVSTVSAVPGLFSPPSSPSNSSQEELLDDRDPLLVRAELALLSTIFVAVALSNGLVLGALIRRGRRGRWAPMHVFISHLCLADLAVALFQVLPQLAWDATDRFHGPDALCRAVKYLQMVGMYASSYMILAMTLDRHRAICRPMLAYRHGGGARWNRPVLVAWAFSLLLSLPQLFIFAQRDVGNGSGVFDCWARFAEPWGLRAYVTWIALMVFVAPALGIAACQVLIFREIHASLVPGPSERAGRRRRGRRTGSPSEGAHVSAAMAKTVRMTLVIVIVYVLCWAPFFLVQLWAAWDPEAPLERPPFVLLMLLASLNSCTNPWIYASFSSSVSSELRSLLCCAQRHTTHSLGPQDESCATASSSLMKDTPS
Chain of Vasopressin V1a receptor (Rattus norvegicus, UniProt P30560) (P30560 whole entry): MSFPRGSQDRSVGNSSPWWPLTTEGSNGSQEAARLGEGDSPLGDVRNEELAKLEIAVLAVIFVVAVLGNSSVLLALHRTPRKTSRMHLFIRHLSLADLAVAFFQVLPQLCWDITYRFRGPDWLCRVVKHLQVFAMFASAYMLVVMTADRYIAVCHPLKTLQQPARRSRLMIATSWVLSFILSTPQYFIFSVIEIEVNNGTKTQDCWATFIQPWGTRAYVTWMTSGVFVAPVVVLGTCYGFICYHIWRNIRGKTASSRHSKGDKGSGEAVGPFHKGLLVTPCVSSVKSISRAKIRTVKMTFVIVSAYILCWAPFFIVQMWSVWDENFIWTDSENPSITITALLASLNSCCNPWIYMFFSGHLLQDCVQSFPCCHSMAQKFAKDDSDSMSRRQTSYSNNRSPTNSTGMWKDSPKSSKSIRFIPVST
Chain of Vasopressin V1a receptor (Homo sapiens, UniProt P37288) (P37288 whole entry): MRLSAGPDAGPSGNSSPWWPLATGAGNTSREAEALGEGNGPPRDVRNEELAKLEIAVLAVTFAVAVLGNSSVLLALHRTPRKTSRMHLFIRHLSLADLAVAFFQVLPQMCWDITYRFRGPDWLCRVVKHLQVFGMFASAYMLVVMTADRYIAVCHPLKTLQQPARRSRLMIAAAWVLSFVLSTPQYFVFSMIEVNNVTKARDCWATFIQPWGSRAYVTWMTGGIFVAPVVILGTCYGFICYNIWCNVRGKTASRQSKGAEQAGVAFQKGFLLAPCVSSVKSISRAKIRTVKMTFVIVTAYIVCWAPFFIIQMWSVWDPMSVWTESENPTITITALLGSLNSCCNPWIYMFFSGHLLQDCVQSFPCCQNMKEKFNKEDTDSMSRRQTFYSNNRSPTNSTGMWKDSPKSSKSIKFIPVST
Chain of Vasopressin V2 receptor (Homo sapiens, UniProt P30518) (P30518 whole entry): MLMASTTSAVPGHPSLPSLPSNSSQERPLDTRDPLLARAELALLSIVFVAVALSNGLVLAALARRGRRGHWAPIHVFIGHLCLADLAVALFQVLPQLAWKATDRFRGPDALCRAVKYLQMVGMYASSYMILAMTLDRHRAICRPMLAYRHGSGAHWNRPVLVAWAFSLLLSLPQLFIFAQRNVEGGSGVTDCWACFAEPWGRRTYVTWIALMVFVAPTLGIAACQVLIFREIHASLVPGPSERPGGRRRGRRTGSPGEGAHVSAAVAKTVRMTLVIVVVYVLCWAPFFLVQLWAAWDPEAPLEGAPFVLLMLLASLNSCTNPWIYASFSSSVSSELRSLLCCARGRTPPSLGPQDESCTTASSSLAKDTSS

Consider `Cc1ccccc1N1CCN(S(=O)(=O)C[C@]23CC[C@H](C[C@@H]2NC(=O)[C@@H](N)CCS(C)(=O)=O)C3(C)C)CC1`, for which the bioavailability in [1] and in [2] was 17% in each case. The values for the half-inhibitory concentration (IC50) in data set [3], in [4] and in data set [5] were 570 nM, 370 nM and 8.9 nM, respectively.
With `CN[C@@H](CCS(C)(=O)=O)C(=O)N[C@H]1C[C@H]2CC[C@]1(CS(=O)(=O)N1CCN(c3ccccc3C)CC1)C2(C)C`, the Ki – broadly, a measure of affinity in units of concentration, obtained from inhibition or displacement – in [6] was 620 nM; in data set [7] it was 1300 nM; in data set [8], 181 nM; in [9], 5.2 nM. Further, the concentration for half-maximal inhibition (IC50) (usually the midpoint of a concentration-inhibition curve) came to 350 nM in [3], 320 nM in data set [4] and 9.2 nM in [5].
Consider `Cc1ccccc1N1CCN(S(=O)(=O)C[C@]23CC[C@H](C[C@@H]2NC(=O)[C@H](CCS(C)(=O)=O)N[11CH3])C3(C)C)CC1`, for which the Drug uptake result in data set [10] was “Active”; in data set [11], “Not Active”; in data set [12], “Active”; in [13], “Active”; in data set [14] it was “Active”; in [15], “Active”. Moreover, the Drug uptake entry in [16], in data set [17], in data set [18], in data set [19] and in [21] was “Active” throughout. In [20], the pH-dependent lipophilicity (logD) (in general, lipophilicity at a set pH, counting ionised and neutral species) stood at 2.62.
